In paper PMC12005346 (ACS chemical neuroscience, 2023):
Structures can show the parent of a compound that is named as a salt. *1 amine or outer side, *2 acyl side, *3 side chain or, on linkers, in order; H or OH if unused. Where a SMILES comes first, the peptide text is derived from it. Bridges are numbered along the chain shown (N, C = ends). Roman numbers before positions name the chains, in order. [ ]: non-standard residue; d: D form. Piperazine(1,4-diyl) = C1CN([*:2])CCN1[*:1]; Phe(4-F) = N[C@@H](Cc1ccc(F)cc1)C(=O)O; Dmt = Cc1cc(O)cc(C)c1C[C@H](N)C(=O)O; oXylylene = c1ccc(C[*:2])c(C[*:1])c1

Tests used:
[1] = molecular target: human KOR expressed in CHO cells (Homo sapiens, UniProt P41145); assay: 35S-GTPγS coupling assay at KOR; format: biochemical
Chain of human KOR expressed in CHO cells (P41145 whole entry): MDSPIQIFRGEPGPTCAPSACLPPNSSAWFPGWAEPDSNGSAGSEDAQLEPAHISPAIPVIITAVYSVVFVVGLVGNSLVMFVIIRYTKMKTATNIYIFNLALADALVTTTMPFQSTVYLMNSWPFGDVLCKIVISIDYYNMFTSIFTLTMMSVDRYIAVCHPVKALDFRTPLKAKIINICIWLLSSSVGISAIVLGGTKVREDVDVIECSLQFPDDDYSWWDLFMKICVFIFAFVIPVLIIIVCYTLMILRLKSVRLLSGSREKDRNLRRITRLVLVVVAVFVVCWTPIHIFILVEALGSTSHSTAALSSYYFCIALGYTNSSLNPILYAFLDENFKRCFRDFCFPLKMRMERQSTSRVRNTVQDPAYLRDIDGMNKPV
Method in brief: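 Test compounds stimulated 35S-GTPγS coupling at human MOR, DOR or KOR expressed in CHO cells. Reference agonists were included to validate the assay: DAMGO for MOR, SNC80 for DOR and U50,488 for KOR. EC50 and EMAX were calculated separately for each independent experiment and reported as mean ± SEM of N ≥ 3 experiments.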

formalin-induced pain = assay: Formalin test; format: in vivo, mouse; conditions: s.c. hind paw 100 nmol/20 μL, 15 min before formalin
Method in brief: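 Test compound (100 nmol/20 μL) was injected s.c. into the left dorsal hind paw 15 min before formalin (1% in saline, 20 μL/paw) in the same paw. Vehicle was DMSO/saline 1:5 v/v, […] s.c. Total licking/biting time was scored in the early and late phases. Analysis was two-way ANOVA with Tukey's test.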

[2] = test system: response to thermal nociceptive stimuli; assay: Hot plate test after i.c.v. administration; format: in vivo, mouse; conditions: i.c.v. 0.6 nmol/10 μL, 90 to 120 min after administration
Method in brief: (§1)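 Mice received test compound i.c.v. at 0.6 nmol/10 μL. Vehicle was DMSO/saline 1:5 v/v, 10 μL/mouse. Hot plate and tail flick responses to thermal stimuli were recorded as a time course starting 15 min after dosing and expressed as % MPE. Groups were N = 12 or 7. Analysis was two-way ANOVA with Tukey's test versus vehicle.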

[3] = test system: response to thermal nociceptive stimuli; assay: Tail flick test after i.c.v. administration; format: in vivo, mouse; conditions: i.c.v. 0.6 nmol/10 μL, 90 to 120 min after administration
Method in brief: as §1

[4] = test system: dependence and withdrawal; assay: Naloxone-precipitated withdrawal; format: in vivo, CD-1 mice; conditions: 3.2 mg/kg s.c. repeated dosing, naloxone 30 mg/kg i.p. on day 4

Cc1cc(O)cc(C)c1C[C@H](N)C(=O)N[C@@H]1CSCc2ccccc2CSC[C@@H](NC(=O)[C@@H](N)Cc2c(C)cc(O)cc2C)C(=O)NCC(=O)N[C@@H](Cc2ccc(F)cc2)C(=O)N2CCN(CC2)C(=O)[C@H](Cc2ccc(F)cc2)NC(=O)CNC1=O [MJ4, 2 TFA c(Dmt-D-Cys-Gly-P-F-Phe)2-piperazine o-Xylene] (I: H-[Dmt][dC]G[Phe(4-F)] / II: H-[Dmt][dC]G[Phe(4-F)]; linker I:2-II:2 via oXylylene; linker I:C-II:C via Piperazine(1,4-diyl))
KOR agonist activity, in words [1]: more potent agonist activity
licking/biting behavior induced by formalin, early phase (formalin-induced pain): did not change the effects induced by formalin
licking/biting behavior induced by formalin, late phase (formalin-induced pain): did not change the effects induced by formalin

biphalin
antinociceptive effect (% MPE), hot plate [2]: antinociceptive effects steadily decrease
antinociceptive effect (% MPE), tail flick [3]: antinociceptive effects steadily decrease

CN1CC[C@]23c4c5ccc(O)c4O[C@H]2[C@@H](O)C=C[C@H]3[C@H]1C5 [morphine]
urine/feces output in naloxone-precipitated withdrawal [4]: comparable urine/feces output
